Test results published in ChEMBL document CHEMBL1126092, “Design, synthesis, and biological evaluation of novel 4-substituted 1-methyl-1,2,3,6-tetrahydropyridine analogs of MPTP” (J Med Chem, 1992).

Assays:
[1] = substrate: CN1CC=C(Cc2ccccc2)CC1; experiment: (§1) Tested against Monoamine oxidase B enzyme from bovine liver mitochondria
Procedure, shortened: (§2)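 Bovine liver mitochondrial MAO-B, 0.05 unit/mL (unit = 1 μmol benzylamine→benzaldehyde per min; equivalent to 3.7 nmol protein), incubated at 37 °C in 0.1 M sodium phosphate pH 7.4. Reaction started by substrate addition, final 0.1–3.0 mM. Product formation monitored spectrophotometrically, initial rates taken 30–180 s after enzyme addition. Apparent Vmax and KM from double reciprocal plot.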

[2] = substrate: CN1CC=C(OC(=O)N(C)C)CC1; experiment: as §1; procedure, shortened: as §2
[3] = substrate: CN1CC=C(OC(=O)N(C)c2ccccc2)CC1; experiment: as §1; procedure, shortened: as §2
[4] = substrate: CN1CC=C(Oc2ccccc2)CC1; experiment: as §1; procedure, shortened: as §2
[5] = substrate: CN1CC=C(Sc2ccccc2)CC1; experiment: as §1; procedure, shortened: as §2

B1: Amine oxidase [flavin-containing] B (Bos taurus) (protein)
chain: MSSKCDVVVVGGGISGMAAAKLLHDSGLNVIVLEARDRVGGRTYTLRNQKVKYVDLGGSYVGPTQNHILRLSKELGLETYKVNEVERLIHHTKGKSYPFRGSFPSVWNPITYLDHNNLWRTMDDMGREIPSDAPWKAPLAEQWDLMTMKELLDKICWTESSKQLAILFVNLCVTAEIHEVSALWFLWYVKQCGGTTRIFSTSNGGQERKFVGGSGQVSERIMDLLGDRVKLERPVIHIDQTGENVLVETLNHELYEAKYVISAVPPVLGMKIHFNPPLPMMRNQLITRVPLGSVIKSIVYYKEPFWRNMDYCGSMIIEGEEAPVAYALDDTKPDGSYPAIIGFILAHKARKLARLTKEERLKKLCDLYAKVLGSQEALHPVHYEEKNWCEEQYSGGCYTSYFPPGIMTQYGRVLRQPVGRIYFAGTETATHWSGYMEGAVEAGERAAREILHAMGKIPEDEIWLPEPESVDVPAKPITTTFLQRHLPSVPGLLKLIGLTTIFSATALGFLAHKRGLLVRI
For B1, the Km [1] was 83 µM, the Vmax [1] was 0.222 µM/min and the Km [2] was 7100 µM. For the same protein, the Vmax [2] was 0.401 µM/min, the Km [3] was 3850 µM and the Vmax [3] was 0.255 µM/min. It also gave a Km [4] of 234 µM, a Vmax [4] of 0.161 µM/min and a Km [5] of 80 µM. It also gave a Vmax [5] of 0.274 µM/min.
